According to PubChem BioAssay AID588321 (Southern Research Specialized Biocontainment Screening …, 2011):
pIC50: −log10 of the molar value. Activity calls are given as the source filed them.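 Rule for the calls: active = phage lysis blocked by at least 50% at any tested concentration; inactive = the rest.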

What was measured:
[1] = protection of UTI89 from K1F phage lysis – E. coli UTI89, set 5, capsule biogenesis inhibitor project, confirmation (AID 588321); settings: E. coli UTI89 K1F phage lysis inhibition, OD600; for inhibition of phage lysis: at 100 µM (top of the series); for CC50: measured here: cytotoxicity
Summary of the method: (§1)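 Test system: Uropathogenic E. coli UTI89 (K1 capsule) and kpsM mutant cultures; Quantity: bacterial cultures diluted 1:100 into wells; Times: 1.25 h compound pre-incubation before phage, 3 h post-infection, 37 °C with shaking; Measured by: OD600 absorbance; Control set: kpsM mutant resisting phage lysis; Repeats: quadruplicate.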

[2] = test system: E. coli UTI89 K1F phage lysis inhibition, OD600; assay: as above
Summary of the method: as §1

| Compound | inhibition of phage lysis [1] | CC50 [1] [µM] | pIC50 [2] |
| --- | --- | --- | --- |
| O=C(O)c1sc(-c2ccccc2)cc1NC(=O)C1CCCCC1 | 16.1% (inactive) |  |  |
| CCOc1ccc(-c2cc(NC(=O)c3c(F)cccc3F)c(C(=O)OC)s2)cc1 | 14.9% (inactive) | > 300 |  |
| O=C(Nc1cc(-c2ccccc2)sc1C(=O)O)c1cccc(Cl)c1 |  | 52.6 | 4.08 |
| Cc1c(C(=O)Nc2cc(-c3ccccc3)sc2C(=O)O)oc2ccccc12 | 5.2% (inactive) | 48.7 |  |
| O=C(Nc1cc(-c2ccccc2)sc1C(=O)O)c1ccc2c(c1)OCCO2 |  | 82.1 | 4.37 |
| O=C(O)c1sc(-c2ccccc2)cc1NC(=O)C1CCCC1 | 15.2% (inactive) |  |  |
| O=C(Nc1cc(-c2ccccc2)sc1C(=O)O)c1cc2ccccc2o1 | 10.4% (inactive) |  |  |
| O=C(Nc1cc(-c2ccccc2)sc1C(=O)O)c1cc(Cl)c2c(c1)OCCO2 | 6% (inactive) |  |  |
| CCOc1ccc(-c2cc(NC(=O)c3cccc(Cl)c3)c(C(=O)O)s2)cc1 |  | 83.9 | 4.34 |
| Cc1onc(-c2ccccc2)c1C(=O)Nc1cc(-c2ccccc2)sc1C(=O)O | 3.71% (inactive) | 52.6 |  |
| O=C(Nc1cc(-c2ccccc2)sc1C(=O)O)c1ccc(Br)o1 |  | 104 | 4.23 |
| COC(=O)c1sc(-c2ccccc2)cc1NC(=O)c1c(F)cccc1F | 29.8% (inactive) | 10.4 |  |
| O=C(Nc1cc(-c2ccccc2)sc1C(=O)O)c1ccc(Cl)s1 | 10.1% (inactive) | 71.5 |  |
| O=C(Nc1ccncc1)c1ccc2ncsc2c1 |  |  | 5.99 |
| Cc1ccc(C(=O)Nc2cc(-c3ccccc3)sc2C(=O)O)s1 |  | 63.6 |  |
| O=C(Nc1cc(-c2ccccc2)sc1C(=O)O)c1cccc(F)c1 | 18.7% (inactive) | 76.9 |  |
| O=C(Nc1cc(-c2ccccc2)sc1C(=O)O)c1cccs1 |  | 89.3 | 4.08 |
| CCOc1ccc(-c2cc(NC(=O)c3ccc(OC)c(OC)c3)c(C(=O)O)s2)cc1 |  | 82.8 | 4.25 |
